Screens: PubChem BioAssay, several laboratories
A selection: hits, their analogues and other compounds. The true share with any hit is near 6.5%.
PostGolgi ctrl – growth inhibition of yeast control strain, primary screen, counter-screen for post-Golgi transport modulator project; 98,000 tested, 5% active; efflux-deficient yeast background strain, growth absorbance A615, 16 h; inhibition, % at 10 µM
PTK2B oligo ant – antagonists of Pyk2 self-association, primary screen, Q293 cells, FERM NanoBiT luminescence, HTS; Protein-tyrosine kinase 2-beta (Homo sapiens), Q14289; hits give low values; z-score (the deposit names both 25 µM and 10 µM); 99,000 tested, 0.83% active; AID 1347419, 2020;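 active = Z-score of -3 or lower, scaled per plate to the spread of control and sample wells; inactive = z-score above -3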;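 also: negative z-score means lost luminescence so less FERM oligomerization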
E coli WT exp – growth inhibitors of wild-type E. coli, primary screen, strain BW25113, expanded library, OD600 | OD600 absorbance | growth inhibition, % at 100 µM | 98,000 tested, 0.15% active | AID 710, 2007;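 active = growth inhibition above about 50% at one test dose, limit read from the data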;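 also: growth measured after 20 h incubation at 37 °C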
Ecoli tolC – growth inhibitors of E. coli tolC mutant, primary screen, strain BW25113 ΔtolC::kan, 384-well. OD615. 65,000 tested, 2.2% active. growth inhibition, % at 10 µM (by protocol);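 active = growth inhibition at or above a cutoff equal to the mean over every tested compound plus 3 SD, cut at about 60% in these data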;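 also: growth measured after 20 h incubation at 37 °C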
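Assay system: tolC-deleted E. coli BW25113. Medium: kanamycin-containing LB broth (50 µg/mL). Dosing: 10 µM final, single dose. Timing: bacterial growth with compound for 20 h at 37 °C. Detection: A615 absorbance measurement. Read-out basis: growth inhibition in percent.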
PostGolgi yeast – phenotypic screen on post-Golgi transport, primary screen; 98,000 tested, 0.9% active; post-Golgi transport phenotypic cell assay; inhibition, % at 10 µM; AID 739, 2007;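 also: yeast cells grown in 1536-well plates; yeast grown about 18 h at 30C before absorbance read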
Calb biofilm kill – clotrimazole potentiators killing Candida biofilms, primary screen, with clotrimazole, Alamar Blue; 85,000 tested, 0.14% active; C. albicans biofilm + clotrimazole; inhibition, % at 6 µM;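 active = inhibition above 20%; inactive = inhibition below 20%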;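 also: preformed 24 hr biofilms exposed to compound for 48 hr; 0% = biofilm without compound and 100% = blank killed by clotrimazole plus chlorhexidine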
The depositor's hits bear a star. Rule as the data show it, unless noted: active = inhibition above about 30%; inactive = the rest.

Screening COC(=O)c1cccnc1NC(=S)NNC(=O)c1ccccc1 returned PostGolgi ctrl -4, PTK2B oligo ant 0.73, E coli WT exp -7, PostGolgi yeast -9 and Calb biofilm kill -4.
For O=C(c1ccc(Br)cc1)c1cc(-c2ccccn2)c(N2CCOCC2)s1 the results were PostGolgi ctrl 43*, PTK2B oligo ant -0.28, E coli WT exp 2 and PostGolgi yeast -4.
For Clc1ccc2c(c1)C(c1cccs1)=NNC(c1cccnc1)=N2 the results were PostGolgi ctrl -5, PTK2B oligo ant -0.29, E coli WT exp 7 and PostGolgi yeast 22.
O=C(Nc1ccccc1Oc1ccccc1)c1ccc(Br)o1 was read as PostGolgi ctrl 51*, PTK2B oligo ant -0.72, E coli WT exp -1, Ecoli tolC 25, PostGolgi yeast 3 and Calb biofilm kill 11.
N#Cc1c(NC(=O)c2ccncc2)sc2c1CCC2 was read as PostGolgi ctrl 31*, PTK2B oligo ant -0.13, E coli WT exp -6, Ecoli tolC 9, PostGolgi yeast 2 and Calb biofilm kill 4.
Screening Cc1cc(NC(c2ccc(Cl)cc2)c2ccc3cccnc3c2O)no1 (stereo not drawn) returned PostGolgi ctrl 7, PTK2B oligo ant -0.87, E coli WT exp 29, PostGolgi yeast 7 and Calb biofilm kill -2.
`CN(c1cccc(NC(=O)c2ccc(Cl)c(S(=O)(=O)Nc3ccccc3)c2)c1)S(C)(=O)=O` gave PostGolgi ctrl -4, PTK2B oligo ant -3.9*, E coli WT exp -3 and PostGolgi yeast 14.
For CC(=O)Nc1ccc(-c2nnc(SCC(=O)NCc3ccco3)n2C)cc1 the results were PostGolgi ctrl 33*, PTK2B oligo ant 0.97, E coli WT exp 4, PostGolgi yeast 5 and Calb biofilm kill 6.
COc1ccc(-n2c(COc3cccc4ccccc34)nnc2SCC#N)cc1 was read as PTK2B oligo ant -1.2 and Calb biofilm kill 4.
For NC1C2CN(c3nc4c(cc3F)c(=O)c(C(=O)O)cn4-c3ccc(F)cc3F)CC12 (stereo not drawn) the results were PostGolgi ctrl 1, PTK2B oligo ant -0.67, E coli WT exp 97*, Ecoli tolC 100* and PostGolgi yeast -2.
For CCCCCCCC(=O)NNC(=O)CC(=O)Nc1ccccc1C(=O)O the results were PTK2B oligo ant 0.58.
`CN(C)c1ccc(/C=C/C=C2/SC(=S)N(c3ccccc3)C2=O)cc1` gave PostGolgi ctrl 11, PTK2B oligo ant -3*, E coli WT exp -35 and PostGolgi yeast 6.
Screening N#C/C(=C(/O)C(Cl)c1ccccc1)c1nc2ccccc2s1 (stereo not drawn) returned PostGolgi ctrl 1, PTK2B oligo ant -1.6, E coli WT exp -16 and PostGolgi yeast 5.
For Cn1c(=O)c2ncn(CC(=O)NCCOc3ccccc3)c2n(C)c1=O the results were PostGolgi ctrl 1, PTK2B oligo ant 0.71, E coli WT exp 1, Ecoli tolC 8, PostGolgi yeast 30* and Calb biofilm kill 7.
`CCOC(=O)c1c(C)nc2c(c1-c1ccccc1)C(=O)c1ccccc1-2` gave PostGolgi ctrl 35*, PTK2B oligo ant -0.83, E coli WT exp -10 and PostGolgi yeast 1.
Screening COC(=O)c1ccc(OCC(=O)c2ccccc2OC)cc1 returned PostGolgi ctrl 8, PTK2B oligo ant -0.71, E coli WT exp -3, PostGolgi yeast -9 and Calb biofilm kill -1.
`CCN1C(=O)CC(N2CCC(Nc3ccc(OC)cc3)CC2)C1=O` (stereo not drawn) gave PostGolgi ctrl -1, PTK2B oligo ant 0.05, E coli WT exp 6, Ecoli tolC -4, PostGolgi yeast -5 and Calb biofilm kill 4.
Screening C=CCn1c(=O)/c(=C/c2ccc(Cl)cc2)s/c1=C(/C#N)c1nnc2n1CCCCC2 returned PostGolgi ctrl 21, PTK2B oligo ant -2, E coli WT exp -7, Ecoli tolC 13, PostGolgi yeast -2 and Calb biofilm kill 11.
For CCCCCCN1C2=NCCN2c2ccccc21 the results were PostGolgi ctrl 5, PTK2B oligo ant 2.2, E coli WT exp 17, PostGolgi yeast 32* and Calb biofilm kill 4.
For O=C(COC(=O)c1ccc2c(c1)OCO2)NCc1ccc2c(c1)OCO2 the results were PostGolgi ctrl 5, PTK2B oligo ant 0.9, E coli WT exp 6 and PostGolgi yeast -3.
`CCc1cc(=O)oc2c(C)c(OCC(=O)N3CCCc4ccccc43)ccc12` gave PostGolgi ctrl 33*, PTK2B oligo ant -4.6*, E coli WT exp 0, PostGolgi yeast 13 and Calb biofilm kill 3.
`Cc1noc(C)c1COC(=O)c1cc(C)n(-c2ccccc2)c1C` gave PostGolgi ctrl 8, PTK2B oligo ant -3.1*, E coli WT exp -7, Ecoli tolC 93*, PostGolgi yeast 3 and Calb biofilm kill -5.
`CCc1ccc(NSc2ccccc2[N+](=O)[O-])cc1` gave PostGolgi ctrl 25, PTK2B oligo ant -3*, E coli WT exp 5 and PostGolgi yeast -5.
For CCOc1ccc2nc(NC(=O)C(NS(=O)(=O)c3cccs3)C(C)C)sc2c1 (stereo not drawn) the results were PostGolgi ctrl 6, PTK2B oligo ant -1.4, E coli WT exp -9, Ecoli tolC 23, PostGolgi yeast -7 and Calb biofilm kill 5.
Screening O=C(c1ccccc1)c1ccccc1N/C=C/c1nnnn1-c1ccccc1 returned PostGolgi ctrl 35*, PTK2B oligo ant -1.2, E coli WT exp -18 and PostGolgi yeast -1.
Screening COc1ccc(-c2cc(C(=O)N/N=C/c3ccc(OC)c(COCC(F)(F)C(F)F)c3)c3ccccc3n2)c(OC)c1 returned PostGolgi ctrl 0, PTK2B oligo ant -0.12, E coli WT exp -12 and PostGolgi yeast -7.
Screening COc1cc(C(=O)Nc2ccc(S(=O)(=O)N3CCc4ccccc43)cc2)cc(OC)c1OC returned PostGolgi ctrl 4, PTK2B oligo ant -2.9, E coli WT exp -17, PostGolgi yeast 0 and Calb biofilm kill 3.
For CN(C)c1nn(C(=O)Nc2cccc(C(F)(F)F)c2)cc1-c1ccccc1 the results were PostGolgi ctrl 5, PTK2B oligo ant -0.29, E coli WT exp 13 and PostGolgi yeast -4.
For CCOC(=O)c1c(NC(=O)c2ccc(N3C(=O)C4C5C=CC(C5)C4C3=O)cc2)sc2c1CCCC2 (stereo not drawn) the results were PostGolgi ctrl 12, PTK2B oligo ant -0.15, E coli WT exp -11 and PostGolgi yeast -2.
For Cc1ccc2c(c1)c1c3n2CC(=C2C(=O)OC(C)(C)OC2=O)NC3CCC1 (stereo not drawn) the results were PostGolgi ctrl 51*, PTK2B oligo ant -2, E coli WT exp -1, Ecoli tolC 45, PostGolgi yeast 10 and Calb biofilm kill 0.
Cc1noc(NS(=O)(=O)c2ccc(NC(=O)CSc3nc4ccccc4s3)cc2)c1C was read as PostGolgi ctrl 33*, PTK2B oligo ant 0.74, E coli WT exp 6, Ecoli tolC 42, PostGolgi yeast -3 and Calb biofilm kill 5.
